≈ marks a conversion by molar mass, not a printed value. Calls of active or inactive are those of the source. The calls are words filed in the database; no cut-off is given here.
Experiments:
Staphylococcus aureus [1] = experiment: Antibacterial activity against Staphylococcus aureus ATCC 25923 assessed as decrease in ATP level at […] ug/ml after 24 hrs by BacTiter-Glo reagent based bioluminescence assay; format: functional
Pseudomonas aeruginosa = experiment: Antibacterial activity against Pseudomonas aeruginosa ATCC 27853 incubated after 24 hrs by resazurin dye based broth microdilution assay; format: functional; conditions: ATCC 27853, 24 h
Enterococcus faecalis [2] = experiment: Antibacterial activity against Enterococcus faecalis ATCC 51299 incubated after 24 hrs by resazurin dye based broth microdilution assay; format: functional; conditions: ATCC 51299, 24 h
Listeria monocytogenes = experiment: Antibacterial activity against Listeria monocytogenes ATCC 7644 incubated after 24 hrs by resazurin dye based broth microdilution assay; format: functional; conditions: ATCC 7644, 24 h
NIH3T3 = experiment: Cytotoxicity against mouse NIH/3T3 cells assessed as reduction in cell proliferation after 24 hrs by MTT assay; format: cell-based; conditions: NIH3T3, 24 h
Staphylococcus aureus [3] = experiment: Antibacterial activity against Staphylococcus aureus ATCC 25923 incubated after 24 hrs by resazurin dye based broth microdilution assay; format: functional; conditions: ATCC 25923, 24 h
Enterococcus faecalis [4] = experiment: Antibacterial activity against Enterococcus faecalis ATCC 29212 incubated after 24 hrs by resazurin dye based broth microdilution assay; format: functional; conditions: ATCC 29212, 24 h
Escherichia coli [5] = experiment: Antibacterial activity against Escherichia coli ATCC 25922 incubated after 24 hrs by resazurin dye based broth microdilution assay; format: functional; conditions: ATCC 25922, 24 h
Klebsiella pneumoniae = experiment: Antibacterial activity against Klebsiella pneumoniae ATCC 700603 incubated after 24 hrs by resazurin dye based broth microdilution assay; format: functional; conditions: Klebsiella pneumoniae, 700603, 24 h
Escherichia coli [6] = experiment: Antibacterial activity against Escherichia coli ATCC 35218 incubated after 24 hrs by resazurin dye based broth microdilution assay; format: functional; conditions: ATCC 35218, 24 h
[7] = tested on: Escherichia coli ATCC 25922; experiment: Inhibition of Escherichia coli DNA gyrase assessed as inhibition of enzyme-mediated supercoiling of relaxed pHOT1 DNA substrate at […] to […] ug/ml after 30 mins by gel electrophoresis method
[8] = tested on: Escherichia coli ATCC 25922; experiment: Inhibition of Escherichia coli DNA gyrase assessed as inhibition of enzyme-mediated supercoiling of relaxed pHOT1 DNA substrate after 30 mins by gel electrophoresis method
Procedure, shortened: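 E. coli DNA gyrase (1 U) was incubated with relaxed pHOT1 DNA substrate (0.25 µg) for 30 min at 37 °C. Compounds were tested at 15.6, 7.8, 3.9 and 1.95 µg/L. Controls were supercoiled DNA, relaxed DNA, relaxed DNA plus gyrase, and 1% DMSO. Supercoiling was read by agarose gel electrophoresis.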

[9] = Selectivity index, ratio of IC50 for mouse NIH/3T3 cells to MIC90 for Pseudomonas aeruginosa ATCC 27853; format: toxicity; conditions: read-out: Selectivity Index
[10] = Selectivity index, ratio of IC50 for mouse NIH/3T3 cells to MIC90 for Klebsiella pneumoniae ATCC 700603; format: toxicity; conditions: read-out: Selectivity Index
[11] = Selectivity index, ratio of IC50 for mouse NIH/3T3 cells to MIC90 for Listeria monocytogenes ATCC 7644; format: toxicity; conditions: read-out: Selectivity Index

Row | Compound | Activity (Staphylococcus aureus [1]) | MIC90 (Pseudomonas aeruginosa) [µg/mL] | MIC90 (Enterococcus faecalis [2]) [µg/mL] | MIC90 (Listeria monocytogenes) [µg/mL] | IC50 (NIH3T3) [µg/mL] | MIC90 (Staphylococcus aureus [3]) [µg/mL] | MIC90 (Enterococcus faecalis [4]) [µg/mL] | MIC90 (Escherichia coli [5]) [µg/mL] | MIC90 (Klebsiella pneumoniae) [µg/mL] | MIC90 (Escherichia coli [6]) [µg/mL] | inhibition [7] | inhibition [8] | selectivity ratio [9] | selectivity ratio [10] | selectivity ratio [11]
1 | O=C(O)c1cn(C2CC2)c2cc(N3CCNCC3)c(F)cc2c1=O [CIPROFLOXACIN] | Active | ≤ 1.95 | ≤ 1.95 | 3.9 (≈ 11.8 µM) | 306 (≈ 923 µM) | ≤ 1.95 | ≤ 1.95 | ≤ 1.95 | ≤ 1.95 | ≤ 1.95 | – | – | – | – | –
2 | CCOC(=O)c1cn(-c2ccc(F)cc2F)c2nc(Sc3nc4cc(Cl)ccc4[nH]3)c(F)cc2c1=O | – | 125 (≈ 235 µM) | 125 (≈ 235 µM) | 62.5 (≈ 118 µM) | – | 62.5 (≈ 118 µM) | 125 (≈ 235 µM) | 62.5 (≈ 118 µM) | 125 (≈ 235 µM) | 125 (≈ 235 µM) | – | – | – | – | –
3 | O=C(O)c1cn(-c2ccc(F)cc2F)c2nc(Sc3nc4ccccc4[nH]3)c(F)cc2c1=O | – | 31.2 (≈ 66.7 µM) | 31.2 (≈ 66.7 µM) | 31.2 (≈ 66.7 µM) | – | 7.8 (≈ 16.7 µM) | 15.6 (≈ 33.3 µM) | 15.6 (≈ 33.3 µM) | 31.2 (≈ 66.7 µM) | 15.6 (≈ 33.3 µM) | – | – | – | – | –
4 | CCOC(=O)c1cn(-c2ccc(F)cc2F)c2nc(Sc3nc4ccccc4s3)c(F)cc2c1=O | – | 125 (≈ 243 µM) | 125 (≈ 243 µM) | 125 (≈ 243 µM) | – | 62.5 (≈ 122 µM) | 125 (≈ 243 µM) | 125 (≈ 243 µM) | 125 (≈ 243 µM) | 125 (≈ 243 µM) | – | – | – | – | –
5 | CCOC(=O)c1cn(-c2ccc(F)cc2F)c2nc(Sc3nc4cc(C)ccc4[nH]3)c(F)cc2c1=O | – | 62.5 (≈ 122 µM) | 250 (≈ 490 µM) | 125 (≈ 245 µM) | – | 62.5 (≈ 122 µM) | 125 (≈ 245 µM) | 125 (≈ 245 µM) | 125 (≈ 245 µM) | 250 (≈ 490 µM) | – | – | – | – | –
6 | CCOC(=O)c1cn(-c2ccc(F)cc2F)c2nc(Sc3nc4ccccc4[nH]3)c(F)cc2c1=O | – | 125 (≈ 252 µM) | 62.5 (≈ 126 µM) | 125 (≈ 252 µM) | – | 125 (≈ 252 µM) | 125 (≈ 252 µM) | 62.5 (≈ 126 µM) | 125 (≈ 252 µM) | 125 (≈ 252 µM) | – | – | – | – | –
7 | CCOC(=O)c1cn(-c2ccc(F)cc2F)c2nc(Sc3nc4cc([N+](=O)[O-])ccc4[nH]3)c(F)cc2c1=O | – | 125 (≈ 231 µM) | 250 (≈ 462 µM) | 125 (≈ 231 µM) | – | 125 (≈ 231 µM) | 250 (≈ 462 µM) | 250 (≈ 462 µM) | 125 (≈ 231 µM) | 125 (≈ 231 µM) | – | – | – | – | –
8 | O=C(O)c1cn(-c2ccc(F)cc2F)c2nc(Sc3nc4ccccc4s3)c(F)cc2c1=O | – | 31.2 (≈ 64.4 µM) | 62.5 (≈ 129 µM) | 31.2 (≈ 64.4 µM) | – | 15.6 (≈ 32.1 µM) | 31.2 (≈ 64.4 µM) | 31.2 (≈ 64.4 µM) | 31.2 (≈ 64.4 µM) | 31.2 (≈ 64.4 µM) | – | – | – | – | –
9 | CCOC(=O)c1cn(-c2ccc(F)cc2F)c2nc(N3CCN(CCCN(C)C)CC3)c(F)cc2c1=O | – | 125 (≈ 242 µM) | 62.5 (≈ 121 µM) | 125 (≈ 242 µM) | – | 62.5 (≈ 121 µM) | 125 (≈ 242 µM) | 125 (≈ 242 µM) | 250 (≈ 483 µM) | 125 (≈ 242 µM) | – | – | – | – | –
10 | Cc1ccc2[nH]c(Sc3nc4c(cc3F)c(=O)c(C(=O)O)cn4-c3ccc(F)cc3F)nc2c1 | – | 15.6 (≈ 32.3 µM) | 31.2 (≈ 64.8 µM) | 31.2 (≈ 64.8 µM) | – | 3.9 (≈ 8.08 µM) | 31.2 (≈ 64.8 µM) | 7.8 (≈ 16.2 µM) | 31.2 (≈ 64.8 µM) | 3.9 (≈ 8.08 µM) | – | – | – | – | –
11 | COc1c(N2C[C@@H]3CCCN[C@@H]3C2)c(F)cc2c(=O)c(C(=O)O)cn(C3CC3)c12 [MOXIFLOXACIN] | – | 3.9 (≈ 9.72 µM) | ≤ 1.95 | 3.9 (≈ 9.72 µM) | 380 (≈ 946 µM) | ≤ 1.95 | ≤ 1.95 | ≤ 1.95 | 3.9 (≈ 9.72 µM) | ≤ 1.95 | Active | – | – | – | –
12 | O=C(O)c1cn(-c2ccc(F)cc2F)c2nc(Sc3nc4cc(Cl)ccc4[nH]3)c(F)cc2c1=O | – | 31.2 (≈ 62.1 µM) | 31.2 (≈ 62.1 µM) | 15.6 (≈ 31 µM) | – | 7.8 (≈ 15.5 µM) | 31.2 (≈ 62.1 µM) | 15.6 (≈ 31 µM) | 31.2 (≈ 62.1 µM) | 15.6 (≈ 31 µM) | – | – | – | – | –
13 | N[C@@H]1[C@H]2CN(c3nc4c(cc3F)c(=O)c(C(=O)O)cn4-c3ccc(F)cc3F)C[C@@H]12 [TROVAFLOXACIN] | Active | ≤ 1.95 | ≤ 1.95 | ≤ 1.95 | 244 (≈ 587 µM) | ≤ 1.95 | ≤ 1.95 | ≤ 1.95 | ≤ 1.95 | ≤ 1.95 | Active | – | – | – | –
14 | O=C(O)c1cn(-c2ccc(F)cc2F)c2nc(Sc3nc4cc([N+](=O)[O-])ccc4[nH]3)c(F)cc2c1=O | Active | 15.6 (≈ 30.4 µM) | 15.6 (≈ 30.4 µM) | 15.6 (≈ 30.4 µM) | 122 (≈ 237 µM) | 1.95 (≈ 3.8 µM) | 7.8 (≈ 15.2 µM) | 3.9 (≈ 7.6 µM) | 15.6 (≈ 30.4 µM) | 3.9 (≈ 7.6 µM) | – | Dose-dependent effect | 8 | 8 | 8
